Activity calls are given as the source filed them. No cut-off for these calls is given here.
Columns and labels:
[1] = test system: Mus musculus; assay: Toxicity in trophozoite Plasmodium berghei infected in sc dosed mouse administered as single dose 72 hrs after parasite infection; assay type: organism-based; conditions: in vivo
How it was run: (§1)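 Mice were infected with P. berghei trophozoites and given one subcutaneous dose of test compound 72 h later, up to a maximum of 640 mg/kg. Mean survival time of treated mice was compared with untreated controls. A 2.5-day prolongation counted as significant, and activity required a mean survival of at least 12 days. Cure meant 60-day survival without parasitemia.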

[2] = test system: Plasmodium berghei; assay: Antimalarial activity against trophozoite Plasmodium berghei infected in mouse assessed as increase in mean survival time administered as single dose 72 hrs after parasite infection; assay type: functional, organism-based; how it was run: as §1
[3] = test system: Gallus gallus (chicken); assay: Toxicity in Plasmodium gallinaceum infected in chick at 640 mg/kg, sc administered as single dose 72 hrs after parasite infection; conditions: in vivo
[4] = test system: Plasmodium gallinaceum; assay: Antimalarial activity against Plasmodium gallinaceum infected in chick assessed as increase in mean survival time at 640 mg/kg, sc administered as single dose 72 hrs after parasite infection; conditions: route subcutaneous
[5] = test system: Plasmodium berghei; assay: Antimalarial activity against trophozoite Plasmodium berghei infected in mouse assessed as increase in mean survival time at 640 mg/kg, sc administered as single dose 72 hrs after parasite infection; assay type: functional; conditions: route subcutaneous
How it was run: (§2)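 Mice were infected with P. berghei trophozoites and given one subcutaneous dose of test compound 72 h later. The read-out was the increase in mean survival time of treated over control animals (MSTT vs MSTC); prolongation of 2.5 days was taken as significant, and a 12-day minimum mean survival was required for activity. Survivors at 60 days without parasitemia counted as cured. The maximum dose was 640 mg/kg.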

[6] = test system: Plasmodium gallinaceum; assay: Antimalarial activity against Plasmodium gallinaceum infected in chick assessed as increase in mean survival time at 240 mg/kg, sc administered as single dose 72 hrs after parasite infection; conditions: route subcutaneous
[7] = test system: Plasmodium gallinaceum; assay: Antimalarial activity against Plasmodium gallinaceum infected in chick assessed as increase in mean survival time at 320 mg/kg, sc administered as single dose 72 hrs after parasite infection; conditions: route subcutaneous
[8] = test system: Plasmodium berghei; assay: Antimalarial activity against trophozoite Plasmodium berghei infected in mouse assessed as increase in mean survival time at 320 mg/kg, sc administered as single dose 72 hrs after parasite infection; assay type: functional; conditions: route subcutaneous; how it was run: as §2
[9] = test system: Mus musculus; assay: Toxicity in trophozoite Plasmodium berghei infected in mouse at 640 mg/kg, sc administered as single dose 72 hrs after parasite infection; assay type: organism-based; design: dose 640 mg/kg, route subcutaneous; conditions: in vivo; how it was run: as §1
[10] = test system: Plasmodium berghei; assay: Antimalarial activity against trophozoite Plasmodium berghei infected in mouse assessed as increase in mean survival time at 160 mg/kg, sc administered as single dose 72 hrs after parasite infection; assay type: functional; conditions: route subcutaneous; how it was run: as §2
[11] = test system: Plasmodium berghei; assay: Antimalarial activity against trophozoite Plasmodium berghei infected in mouse assessed as increase in mean survival time at 80 mg/kg, sc administered as single dose 72 hrs after parasite infection; assay type: functional; conditions: route subcutaneous; how it was run: as §2
[12] = test system: Plasmodium berghei; assay: Antimalarial activity against trophozoite Plasmodium berghei infected in mouse assessed as increase in mean survival time at 40 mg/kg, sc administered as single dose 72 hrs after parasite infection; assay type: functional; conditions: route subcutaneous; how it was run: as §2
[13] = test system: Plasmodium berghei; assay: Antimalarial activity against trophozoite Plasmodium berghei infected in mouse assessed as increase in mean survival time at 20 mg/kg, sc administered as single dose 72 hrs after parasite infection; assay type: functional; conditions: route subcutaneous; how it was run: as §2
[14] = test system: Plasmodium berghei; assay: Antimalarial activity against trophozoite Plasmodium berghei infected in mouse assessed as increase in mean survival time at 10 mg/kg, sc administered as single dose 72 hrs after parasite infection; assay type: functional; conditions: route subcutaneous; how it was run: as §2
[15] = test system: Gallus gallus (chicken); assay: Toxicity in Plasmodium gallinaceum infected in chick at 480 mg/kg, sc administered as single dose 72 hrs after parasite infection; conditions: in vivo
[16] = test system: Plasmodium gallinaceum; assay: Antimalarial activity against Plasmodium gallinaceum infected in chick assessed as increase in mean survival time at 480 mg/kg, sc administered as single dose 72 hrs after parasite infection; conditions: route subcutaneous
[17] = test system: Plasmodium gallinaceum; assay: Antimalarial activity against Plasmodium gallinaceum infected in chick assessed as increase in mean survival time at 80 mg/kg, sc administered as single dose 72 hrs after parasite infection; conditions: route subcutaneous
[18] = test system: Plasmodium gallinaceum; assay: Antimalarial activity against Plasmodium gallinaceum infected in chick assessed as increase in mean survival time at 160 mg/kg, sc administered as single dose 72 hrs after parasite infection; conditions: route subcutaneous

N#C/C(=N/NC(=N)N)c1cccs1.O=[N+]([O-])O
Activity [1]: Toxic

COc1ccc(-c2nnc(/N=C/N(C)C)nc2/N=C/N(C)C)cc1OC
Activity [2]: inactive

Cc1n[nH]c(=S)[nH]c1=O
Activity [1]: Toxic

Cc1nnc(S)nc1S
Activity [1]: Toxic
Activity [3]: Toxic
T/C [4]: 4.4

Cc1ccc(S(=O)(=O)NC(=O)Nc2nnc(-c3ccc4c(c3)OCO4)c(N)n2)cc1
Activity [2]: inactive

Cc1ccc(-c2nnc(N)nc2N)cc1C
MST [5]: 4.9 days

CS(=O)(=O)c1ccc(-c2nnc(N)nc2N)cc1
Activity [1]: Toxic

Cc1ccc(-c2nnc(N)nc2N)cc1Cl
T/C [5]: 9.9

Nc1nnc(-c2cccc(C(F)(F)F)c2)c(N)n1
MST [5]: 4.6 days
T/C [6]: 2.2
T/C [7]: 1.5

Nc1nnc(-c2ccccc2)c(-c2ccccc2)n1
Activity [1]: Toxic

COc1ccc(-c2nnc(NC(=O)Nc3ccccc3)nc2N)cc1OC
Activity [2]: inactive

Cc1nnc(N)nc1C
MST [5]: 4.2 days
Activity [2]: inactive

COc1ccc(-c2nnc(N)nc2N)cc1OC
MST [8]: 10.1 days
MST [5]: 11.7 days
T/C [7]: 7

Nc1nnc(-c2ccc(C(F)(F)F)cc2)c(N)n1
T/C [8]: 0
Activity [9]: Toxic
T/C [5]: 0
T/C [10]: 0
T/C [11]: 0
T/C [12]: 12.8
T/C [13]: 12.8
T/C [14]: 6.8
Activity [15]: Toxic
T/C [4]: 9.9
T/C [16]: 9.9
T/C [6]: 6.4

Nc1nnc(-c2ccc3c(c2)OCO3)c(N)n1
T/C [8]: 12.2
T/C [5]: 15.4
T/C [10]: 7.1
T/C [17]: 1.7
T/C [7]: 3.2
T/C [18]: 3.2

CN(C)/C=N/c1nnc(-c2ccc3c(c2)OCO3)c(/N=C/N(C)C)n1
MST [5]: 5.9 days
Activity [2]: inactive
T/C [16]: 1.5

CSc1nnc(C)c(SC)n1
Activity [1]: Toxic
